Screening data from PubChem BioAssay.
This is a sample that favours compounds with a hit; in the whole collection about 3.5% have one here.
MrgX1 antag = blocks BAM8-22 activation of human MrgX1 receptor; Q96LB2; MRGX1-HEK293 calcium flux, Fluo-4, BAM8-22 antagonism; stronger effect = lower value; B-score at 10 µM; 310,000 compounds, 1.3% hits;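 active means calcium-response B-score plate-corrected more than 3 library SD below zero, starting fluorescence within 5 deviations, no agonist response on first addition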;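 further: peak minus trough fluorescence over baseline after final BAM8-22 challenge near maximal dose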
Target sequence (Q96LB2 whole entry, looked up): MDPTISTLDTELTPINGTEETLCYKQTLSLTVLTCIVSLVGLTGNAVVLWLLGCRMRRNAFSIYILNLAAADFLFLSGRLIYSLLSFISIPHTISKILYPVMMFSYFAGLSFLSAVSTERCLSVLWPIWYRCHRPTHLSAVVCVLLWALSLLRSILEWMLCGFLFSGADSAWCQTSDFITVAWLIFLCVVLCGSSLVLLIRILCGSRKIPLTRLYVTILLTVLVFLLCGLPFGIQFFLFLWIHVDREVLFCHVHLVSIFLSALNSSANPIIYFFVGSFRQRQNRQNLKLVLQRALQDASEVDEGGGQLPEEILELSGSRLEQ
MrgX1 ag = activates human MrgX1 receptor signaling. Q96LB2. MrgX1-HEK293 cells, Fluo-4 calcium fluorescence, agonist mode; stronger effect = higher value. B-score at 10 µM. 310,000 compounds, 0.44% hits;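 active means calcium response B-score plate-corrected fluorescence ratio at least 3 library SD, with starting fluorescence B-score inside 5 SD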
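Test system: HEK293 cells stably expressing human MrgX1 receptor; amount: 15,000 cells per well; doses: compound delivered in addition one of three; times: overnight plating before 1 h dye loading; detection: Fluo-4 NW calcium-flux fluorescence, kinetic read; read-out basis: B-scored fluorescence response ratio; controls: positive and negative controls per plate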
RGS4 pot = potentiators or activators of RGS4 | 310,000 compounds, 0.92% hits | B-score at 10 µM | HEK293 M3R/inducible RGS4, carbachol calcium flux Fluo4; stronger effect = lower value | AID 463111;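 active means B-score of the integrated calcium signal more than 4 SD below the library mean, with starting fluorescence not abnormally high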;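 further: negative B-score means reduced calcium response which marks RGS4 activation or potentiation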
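Test system: HEK293 cells with stable M3R and inducible RGS4; also added: carbachol at ECmax as muscarinic agonist stimulus; schedule: dye loading 30 min 37 °C, buffer rest 30 min RT; technique: kinetic calcium fluorescence imaging with Fluo4-AM dye, 2 µM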
MrgX1 PAM = allosterically activates human MrgX1 receptor signaling. Q96LB2. AID 588675. B-score at 10 µM. MrgX1-HEK293, Fluo-4 calcium flux, FDSS; stronger effect = higher value. 310,000 compounds, 0.63% hits;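 active means plate-corrected calcium response at least 3 library SD above typical, normal starting fluorescence, not activating the receptor alone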;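 further: compound read alongside a low EC10 to EC30 dose of BAM8-22 agonist; peak minus trough fluorescence over baseline measured at the second addition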
RGS4 inh = inhibitors of human RGS4; P49798; HEK293 M3R/RGS4 inducible, Fluo-4 calcium flux; stronger effect = higher value; triggered by carbachol at its EC20; B-score at 10 µM; 310,000 compounds, 0.45% hits; AID 463165;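 active means B-score, a plate-corrected calcium signal, over three deviations above library mean, with baseline fluorescence within five deviations of library mean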;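 further: RGS4 expression induced by doxycycline in cells with stable M3 receptor; B-score is computed from the integrated fluorescence ratio over baseline after carbachol; higher B-score means a larger calcium signal and so more RGS4 inhibition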
RGS4 act valid = confirmation of RGS4 activators; shares compounds with RGS4 pot; HEK293 M3R/RGS4 inducible, carbachol calcium flux Fluo4; inhibition, % at 10 µM; 1,100 compounds, 89% hits;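 active means inhibition above 3 SD of the buffer control wells, cut at about 41% in these data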;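 further: signal is the integrated peak-minus-minimum Fluo4 fluorescence over baseline ratio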
M3R Ca counter = RGS4 activator counter-screen hit in non-induced cells; shares compounds with RGS4 pot; HEK293 M3R non-induced RGS4, Fluo4 calcium flux; after carbachol challenge at its EC90; inhibition, % at 10 µM; 1,100 compounds, 82% hits; AID 602283;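 active means inhibition exceeding 3 SD of buffer-only control wells, cut at about 26% in these data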;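 further: percent drop in integrated peak-minus-baseline over baseline Fluo4 ratio after carbachol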
Active calls of the source: *.

For CCCCc1n[nH]c(=S)n1Cc1ccc(C)cc1 the results were MrgX1 antag inactive, MrgX1 ag inactive, RGS4 pot -8.26*, MrgX1 PAM inactive, RGS4 inh inactive, RGS4 act valid 72.0* and M3R Ca counter 29.3*.
`C/C(=N\NC(=O)C1(C)CC1(Br)Br)c1cccc(NC(=O)c2ccc(C)o2)c1` (stereo not given) gave MrgX1 antag inactive, MrgX1 ag inactive, RGS4 pot -12.1*, MrgX1 PAM 7.01*, RGS4 inh inactive, RGS4 act valid 91.5* and M3R Ca counter 81.3*.
`O=C(Cc1cc(=O)oc2cc(O)ccc12)NC(Cc1ccc(Cl)cc1)C(=O)O` (stereo not given) gave MrgX1 antag inactive, MrgX1 ag inactive, RGS4 pot inactive, MrgX1 PAM inactive and RGS4 inh inactive.
Screening CCOc1ccccc1NC(=O)C(C)SCc1ccccc1 (stereo not given) returned MrgX1 antag inactive, MrgX1 ag inactive, RGS4 pot inactive, MrgX1 PAM inactive and RGS4 inh inactive.
Cc1c(C(=O)N2CCN(c3ccc(F)cc3)CC2)sc2ncnc(N3CCN(c4ccccn4)CC3)c12 was read as MrgX1 antag inactive, MrgX1 ag inactive, RGS4 pot -8.9*, MrgX1 PAM inactive, RGS4 inh inactive, RGS4 act valid 92.0* and M3R Ca counter 83.8*.
`O=C(CCC(=O)N1CCN(c2ccccc2F)CC1)c1ccc(F)cc1` gave MrgX1 antag inactive, MrgX1 ag inactive, RGS4 pot inactive, MrgX1 PAM inactive and RGS4 inh inactive.
Screening Cc1ccc(NC(=O)Cn2sc3nc(C)cc(C)c3c2=O)c(Cl)c1 returned MrgX1 antag inactive, MrgX1 ag inactive, RGS4 pot inactive, MrgX1 PAM inactive and RGS4 inh inactive.
`Cc1nc2ccc(NC(=O)c3cccc(S(=O)(=O)N(C)c4ccccc4)c3)cc2s1` gave MrgX1 antag inactive, MrgX1 ag inactive, RGS4 pot -8.94*, MrgX1 PAM inactive, RGS4 inh inactive, RGS4 act valid 88.5* and M3R Ca counter 69.3*.
`COc1ccc(CNc2ccc(C)cc2)cc1Br` gave MrgX1 antag inactive, MrgX1 ag inactive, RGS4 pot inactive, MrgX1 PAM inactive and RGS4 inh inactive.
CN(C)CC(=O)N1c2ccccc2CCc2ccc(NC(=O)c3ccc(N)cc3)cc21 was read as MrgX1 antag inactive, MrgX1 ag inactive, RGS4 pot inactive, MrgX1 PAM inactive and RGS4 inh inactive.
`O=C1CCCN1CCCNCC(=O)N1c2ccccc2Sc2ccccc21` gave MrgX1 antag inactive, MrgX1 ag inactive, RGS4 pot -9.37*, MrgX1 PAM inactive, RGS4 inh inactive, RGS4 act valid 85.0* and M3R Ca counter 54.8*.
Screening CN1OC(Cn2cc(C#N)c(=O)n(C)c2=O)CC1c1ccccc1 (stereo not given) returned MrgX1 antag -5.81*, MrgX1 ag inactive, RGS4 pot inactive, MrgX1 PAM inactive and RGS4 inh inactive.
`CCOC(=O)COc1nc2c(c(-c3ccco3)c1C#N)CCc1ccccc1-2` gave MrgX1 antag inactive, MrgX1 ag inactive, RGS4 pot -7.83*, MrgX1 PAM inactive, RGS4 inh inactive, RGS4 act valid 81.5* and M3R Ca counter 36.8*.
Screening CN1CCN(c2cc(N3CCc4ccccc4C3)c(F)cc2[N+](=O)[O-])CC1 returned MrgX1 antag inactive, MrgX1 ag inactive, RGS4 pot inactive, MrgX1 PAM inactive and RGS4 inh inactive.
CCCCn1c2ccc(F)cc2c2nnc(SCCN3CCCCC3)nc21 was read as RGS4 pot -7.78*, RGS4 inh inactive, RGS4 act valid 84.0* and M3R Ca counter 34.8*.
